Two compounds from ChEMBL document CHEMBL4196009, “Novel vitexin-inspired scaffold against leukemia” (Eur J Med Chem, 2018) can be followed below.

The source made the active and inactive calls. The rule behind the calls is not given here.

The target of test [1] is T1, Retinoblastoma-associated protein (Homo sapiens) (UniProt P06400).
T1 sequence (whole entry): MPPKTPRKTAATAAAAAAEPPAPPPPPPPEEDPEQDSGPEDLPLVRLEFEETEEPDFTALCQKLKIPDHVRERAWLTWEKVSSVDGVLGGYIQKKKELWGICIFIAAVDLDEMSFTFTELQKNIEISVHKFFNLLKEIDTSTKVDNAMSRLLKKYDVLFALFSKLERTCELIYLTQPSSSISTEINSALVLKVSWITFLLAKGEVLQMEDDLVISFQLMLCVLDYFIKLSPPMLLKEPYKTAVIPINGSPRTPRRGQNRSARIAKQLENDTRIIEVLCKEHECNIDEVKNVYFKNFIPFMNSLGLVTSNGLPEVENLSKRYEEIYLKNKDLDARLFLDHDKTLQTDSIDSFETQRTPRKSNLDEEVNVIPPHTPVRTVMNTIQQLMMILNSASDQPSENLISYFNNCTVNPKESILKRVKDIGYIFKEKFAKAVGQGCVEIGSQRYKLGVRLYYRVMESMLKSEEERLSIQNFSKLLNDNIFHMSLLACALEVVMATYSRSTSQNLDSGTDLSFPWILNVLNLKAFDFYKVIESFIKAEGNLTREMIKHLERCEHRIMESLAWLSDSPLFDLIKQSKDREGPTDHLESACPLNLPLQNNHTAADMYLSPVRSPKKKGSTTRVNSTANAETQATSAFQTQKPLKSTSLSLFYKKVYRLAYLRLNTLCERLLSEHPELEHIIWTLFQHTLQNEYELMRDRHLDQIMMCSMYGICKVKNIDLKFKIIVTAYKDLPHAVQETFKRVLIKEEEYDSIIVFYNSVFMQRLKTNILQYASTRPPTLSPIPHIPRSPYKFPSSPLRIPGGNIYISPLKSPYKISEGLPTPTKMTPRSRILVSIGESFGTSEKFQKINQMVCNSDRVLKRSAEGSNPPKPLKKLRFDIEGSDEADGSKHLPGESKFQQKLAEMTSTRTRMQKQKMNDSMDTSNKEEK
Kind of test: Inhibition of Rb phosphorylation in human KOPN8 cells after 24 hrs by Western blot analysis. The test is classed as cell-based. In outline:
(§1)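 KOPN-8 cells were exposed to compound for 3 h and 24 h, with or without N-acetylcysteine added to a parallel set as antioxidant. Lysates were analysed by Western blot for cleaved PARP, Mcl-1, Ser-2-phosphorylated RNAPII CTD, cMyc, total Rb and pRb. Signals were compared against controls for dose-dependent change.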
In general terms: In western blotting, separated proteins are transferred to a membrane and probed.

Test [2] has as its system KOPN-8. Kind of test: Effect on c-Myc expression in human KOPN8 cells at 30 uM after 3 hrs by Western blot analysis relative to control. The test is classed as functional. Summed up:
(§2)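 KOPN-8 cells were treated at 10–100 µM final, with or without N-acetylcysteine co-addition, for 3 h and 24 h. Lysates were analysed by Western blot for PARP cleavage, Mcl-1, phospho-Ser2 RNAPII CTD, c-Myc, total Rb and pRb. Levels are relative to the vehicle control.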

The test system of test [3] is KOPN-8. Kind of test: Induction of apoptosis in human KOPN8 cells assessed as effect on Mcl-1 level at 10 uM after 3 hrs by Western blot analysis relative to control. The test is classed as functional. Summed up:
as §2

Test [4] relates to KOPN-8. Kind of test: Induction of apoptosis in human KOPN8 cells assessed as upregulation of cleaved PARP level at 100 uM pre-treated with NAC for 1 hr and measured after 24 hrs by Western blot analysis. In kind it is functional, cell-based. Summed up: as §1
Test [5] relates to KOPN-8. Kind of test: Induction of apoptosis in human KOPN8 cells assessed as upregulation of cleaved PARP level after 3 to 24 hrs by Western blot analysis. In kind it is functional, cell-based. In outline:
as §1

The subject of test [6] is KOPN-8. Kind of test: Cell cycle arrest in human KOPN8 cells assessed as accumulation at G0/G1 phase at 10 uM after 24 hrs by propidium iodide staining-based flow cytometry (reference value: 24.77%). The test is classed as functional. Summed up:
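KOPN-8 cells treated 24 h alongside a DMSO vehicle and a staurosporine (2.0 µM) positive control. Apoptosis was scored by FITC Annexin V / propidium iodide flow cytometry with quadrant gating (early, late apoptotic). DNA content was measured by PI staining to give the percentage of cells in G0/G1, S and G2/M. Groups were compared by t-test; error bars are SD.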
A general note: In flow cytometry, cells or beads pass a laser one at a time.

The test system of a further test is MDA-MB-231. Kind of test: Cell cycle arrest in human MDA-MB-231 cells assessed as accumulation at G0/G1 phase at 5 uM after 24 hrs by propidium iodide staining-based flow cytometry (reference value: 70.47%). The test is classed as functional.
The test system of test [7] is KOPN-8. Kind of test: Induction of apoptosis in human KOPN8 cells assessed as late apoptotic cells at 5 uM after 24 hrs by Annexin V-FITC/propidium iodide staining-based flow cytometry (reference value: 9.5%). The test is classed as functional. Summed up:
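KOPN-8 cells were treated for 24 h, with a DMSO vehicle control and a staurosporine positive control. Cells were stained with FITC-Annexin V and propidium iodide and analysed by flow cytometry. Quadrant gating separated viable, early apoptotic, late apoptotic (Q2) and necrotic populations.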

Consider `COc1ccc(-c2c(I)c(=O)c3c(OC)cc(OC)cc3n2S(=O)(=O)c2ccc(OC)cc2)cc1`, for which, in test [1], the inhibition entry was “Dose-dependent effect”. Besides, the “fold change (FC)” value was 0.6 in the test on KOPN-8 [2] and 0.8 with KOPN-8 [3]. In addition, the outcome with KOPN-8 [4] was Active. Moreover, the values for the Activity entry with KOPN-8 [5] and in the test with KOPN-8 [6] were “Dose-dependent effect” and 47.22%, respectively.
`CN(C)C(=O)c1cc2cnc(Nc3ccc(N4CCNCC4)cn3)nc2n1C1CCCC1` [RIBOCICLIB]: the results for the Activity in the test with MDA-MB-231 and in the test with KOPN-8 [7] were 90.85% and 67.4%, respectively.
